Data on 2 compounds can be found in ChEMBL document CHEMBL1146900, “New opioid designed multiple ligand from Dmt-Tic and morphinan pharmacophores” (J Med Chem, 2006).

By IC50 is commonly meant the concentration at which inhibition is half-maximal. As usually defined, the Ki is the dissociation constant of the complex between target and ligand, obtained from inhibition or displacement. A higher Ki goes with lower affinity. The EC50 is the concentration at which the effect is half-maximal. By Emax is commonly meant the greatest response seen or fitted, relative to the assay's reference. One may read the inhibition as the change of the read-out against control, counted positive when it falls.

Active and inactive are the calls of the source. The rule behind the calls is not given here. Non-standard residues stand in square brackets, D forms with d. Residues, ends and D or L forms follow the SMILES beside them. Dmt = Cc1cc(O)cc(C)c1C[C@H](N)C(=O)O; Tic = O=C(O)[C@@H]1Cc2ccccc2CN1; βAla = NCCC(=O)O

Assay [1] addresses T1, Delta-type opioid receptor (Homo sapiens, UniProt P41143). Put plainly: Antagonist activity against human delta opioid receptor expressed in CHO cells assessed as inhibition of SNC80-stimulated [35S]GTP-gamma-S binding. Type of assay: functional, cell-based. Put shortly:
(§1)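 CHO membranes stably expressing a single human opioid receptor were incubated with agonist plus varying compound concentrations, and [35S]GTPγS binding was measured. Agonists: μ, DAMGO 200 nM; δ, SNC-80 100 nM; κ, U50,488 100 nM. Imax is the maximal percent inhibition of agonist-stimulated binding.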
In general terms: GTPγS is a poorly hydrolysed GTP analogue; its binding reports G protein activation.

The target of assay [2] is T2, Kappa-type opioid receptor (Homo sapiens, UniProt P41145). Put plainly: Antagonist activity against human kappa opioid receptor expressed in CHO cells assessed as inhibition of U50488-stimulated [35S]GTPgammaS binding. Type of assay: functional, cell-based. The method, boiled down: as §1
Assay [3] has as its target T3, Mu-type opioid receptor (Homo sapiens, UniProt P35372). Put plainly: Displacement of [3H]DAMGO from human mu opioid receptor expressed in CHO cells. Type of assay: cell-based. The method, boiled down:
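Competition binding run on membranes prepared from CHO cells that stably express the human mu receptor.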
On the technique in general: Loss of bound radioactivity is the signal in a displacement assay; it reports binding, not function.

Assay [4] deals with T1, Delta-type opioid receptor. Nature of the assay: Displacement of [3H]naltrindole from human delta opioid receptor expressed in CHO cells. Type of assay: cell-based.
Assay [5] deals with T2, Kappa-type opioid receptor. Nature of the assay: Displacement of [3H]U-69593 from human kappa opioid receptor expressed in CHO cells. Type of assay: cell-based.
Assay [6] has as its target T2, Kappa-type opioid receptor. Put plainly: Inhibition of [3H]U-69593 binding to human kappa opioid receptor expressed in CHO cells at 10 uM. Type of assay: cell-based.
The target of assay [7] is T3, Mu-type opioid receptor. Put plainly: Agonist activity at human mu opioid receptor expressed in CHO cells assessed as stimulation of [35S]GTP-gamma-S binding. Type of assay: functional, cell-based. Put shortly:
(§2)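 Membranes from CHO cells stably expressing only the human μ, δ or κ opioid receptor were incubated with various concentrations of compound, and stimulation of [35S]GTPγS binding was measured. Emax is the maximal percent stimulation. EC50 is the concentration giving 50% of Emax. EC50 was not calculated when Emax was 30% or lower.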

For assay [8], the target named is T1, Delta-type opioid receptor. Put plainly: Agonist activity at human delta opioid receptor expressed in CHO cells assessed as stimulation of [35S]GTP-gamma-S binding. Type of assay: functional, cell-based. The method, boiled down: as §2
For assay [9], the target named is T2, Kappa-type opioid receptor. Put plainly: Agonist activity at human kappa opioid receptor expressed in CHO cells assessed as stimulation of [35S]GTPgammaS binding. Type of assay: functional, cell-based. The method, boiled down: as §2
Assay [10] has as its target T3, Mu-type opioid receptor. Put plainly: Antagonist activity against human mu opioid receptor expressed in CHO cells assessed as inhibition of DAMGO-stimulated [35S]GTP-gamma-S binding. Type of assay: functional, cell-based. Put shortly: as §1
In assay [11] the target is Opioid receptors; mu & delta (Homo sapiens) (UniProt P41143+P35372). Put plainly: Selectivity for delta opioid receptor over mu opioid receptor. Type of assay: protein assay. Put shortly:
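Competition binding to membranes of CHO cells stably expressing human μ or δ opioid receptors, each receptor in separate membranes. Selectivity comes from comparing the affinities at the two receptors.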

T1 sequence (P41143 whole entry): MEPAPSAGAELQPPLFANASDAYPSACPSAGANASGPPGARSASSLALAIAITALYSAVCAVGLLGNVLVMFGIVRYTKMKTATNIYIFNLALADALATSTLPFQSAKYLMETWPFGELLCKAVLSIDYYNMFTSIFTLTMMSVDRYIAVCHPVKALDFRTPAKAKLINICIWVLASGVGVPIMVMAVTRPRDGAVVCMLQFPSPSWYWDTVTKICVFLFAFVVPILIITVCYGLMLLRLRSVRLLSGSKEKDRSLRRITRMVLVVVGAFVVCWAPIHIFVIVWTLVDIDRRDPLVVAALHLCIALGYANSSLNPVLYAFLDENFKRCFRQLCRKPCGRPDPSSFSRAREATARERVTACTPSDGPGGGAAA
T2 sequence (P41145 whole entry): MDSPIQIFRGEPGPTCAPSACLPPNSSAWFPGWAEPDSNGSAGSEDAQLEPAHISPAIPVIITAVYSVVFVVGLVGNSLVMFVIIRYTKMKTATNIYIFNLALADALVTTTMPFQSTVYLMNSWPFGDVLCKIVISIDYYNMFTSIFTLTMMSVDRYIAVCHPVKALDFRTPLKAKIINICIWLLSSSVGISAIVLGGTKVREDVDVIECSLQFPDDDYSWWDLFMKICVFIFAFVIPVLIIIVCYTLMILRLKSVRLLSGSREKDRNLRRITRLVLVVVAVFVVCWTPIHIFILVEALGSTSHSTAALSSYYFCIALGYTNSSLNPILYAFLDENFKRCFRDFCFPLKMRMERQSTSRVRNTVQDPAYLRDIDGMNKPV
T3 sequence (P35372 whole entry): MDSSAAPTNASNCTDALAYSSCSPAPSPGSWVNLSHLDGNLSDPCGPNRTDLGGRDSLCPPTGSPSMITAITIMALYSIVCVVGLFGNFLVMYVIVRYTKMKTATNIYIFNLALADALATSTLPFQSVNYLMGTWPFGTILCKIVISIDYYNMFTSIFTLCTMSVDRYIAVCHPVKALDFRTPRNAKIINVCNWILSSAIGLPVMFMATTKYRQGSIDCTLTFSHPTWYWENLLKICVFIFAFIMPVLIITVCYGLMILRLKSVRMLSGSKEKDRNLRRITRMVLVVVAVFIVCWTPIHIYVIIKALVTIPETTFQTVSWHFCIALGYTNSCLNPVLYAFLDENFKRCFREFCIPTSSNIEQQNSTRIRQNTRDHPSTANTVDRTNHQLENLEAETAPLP
Opioid receptors; mu & delta (Homo sapiens), sequence (P35372 whole entry, looked up): as the sequence (P35372 whole entry) above
Opioid receptors; mu & delta (Homo sapiens), sequence (P41143 whole entry, looked up): as the sequence (P41143 whole entry) above

With `Cc1cc(O)cc(C)c1C[C@H](N)C(=O)N1Cc2ccccc2C[C@H]1C(=O)NCCC(=O)Oc1ccc2c(c1)[C@@]13CCCC[C@H]1[C@@H](C2)N(CC1CCC1)CC3`, the IC50 is 3.9 nM in assay [1] and 97 nM in assay [10]. For the same compound, the values for the Imax in assay [1] and in [10] were 84% and 47%, respectively. For the same compound, the result in [2] was inactive. The Ki in assay [3] was determined as 0.69 nM; in [4], 1.5 nM; in assay [5] it was 0.28 nM; in assay [6], 0.28 nM. Also, the EC50 was found to be 8.9 nM in assay [7], 2.8 nM in assay [8] and 6 nM in assay [9]. For the same compound, the values for the Emax in assay [7], in assay [8] and in assay [9] were 79%, 18% and 130%, respectively.

With `Cc1cc(O)cc(C)c1C[C@H](N)C(=O)N1Cc2ccccc2C[C@H]1C(=O)NCCC(=O)O` (H-[Dmt]-[Tic]-[βAla]-OH), in [1], the IC50 stood at 10 nM and the Imax is 93%. In assay [2], the IC50 result was “Not Active” and the Imax result is “inactive”. Besides, the affinity in assay [4], expressed as Ki, was 4.2 nM. This compound displayed an inhibition in assay [6] of 62%. In addition, in assay [11], the Ratio Ki was 262. Also, in [8], the outcome was inactive and the Emax was 0.95%.
